Experimental data as given in ChEMBL document CHEMBL2424553, “Synthesis, molecular docking and kinetic properties of β-hydroxy-β-phenylpropionyl-hydroxamic acids as Helicobacter pylori urease inhibitors” (Eur J Med Chem, 2013).

How the values were obtained:
[1] = molecular target: T1, Urease subunit alpha/Urease subunit beta (Helicobacter pylori (strain ATCC 700392 / 26695) (Campylobacterpylori), UniProt P69996); assay: Inhibition of urease extracted from Helicobacter pylori ATCC 43504 assessed as ammonia production preincubated for 1.5 hrs by indophenol-based method
T1 sequence (P69996 whole entry): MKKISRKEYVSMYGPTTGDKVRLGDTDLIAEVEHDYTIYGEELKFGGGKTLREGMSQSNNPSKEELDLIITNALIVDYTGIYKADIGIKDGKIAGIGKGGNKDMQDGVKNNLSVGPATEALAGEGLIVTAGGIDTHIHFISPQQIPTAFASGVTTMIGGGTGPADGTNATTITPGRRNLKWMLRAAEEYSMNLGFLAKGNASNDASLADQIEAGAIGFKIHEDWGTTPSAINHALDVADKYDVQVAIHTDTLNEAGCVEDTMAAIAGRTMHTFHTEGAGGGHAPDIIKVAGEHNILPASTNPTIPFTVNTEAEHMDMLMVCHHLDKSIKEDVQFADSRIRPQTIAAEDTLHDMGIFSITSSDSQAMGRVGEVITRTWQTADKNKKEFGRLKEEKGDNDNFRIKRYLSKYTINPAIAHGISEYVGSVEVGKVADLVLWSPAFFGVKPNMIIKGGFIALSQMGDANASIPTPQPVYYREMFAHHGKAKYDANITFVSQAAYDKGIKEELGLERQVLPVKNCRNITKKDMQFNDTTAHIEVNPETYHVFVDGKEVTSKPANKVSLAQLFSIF
T1 sequence (P14916 whole entry, further chain): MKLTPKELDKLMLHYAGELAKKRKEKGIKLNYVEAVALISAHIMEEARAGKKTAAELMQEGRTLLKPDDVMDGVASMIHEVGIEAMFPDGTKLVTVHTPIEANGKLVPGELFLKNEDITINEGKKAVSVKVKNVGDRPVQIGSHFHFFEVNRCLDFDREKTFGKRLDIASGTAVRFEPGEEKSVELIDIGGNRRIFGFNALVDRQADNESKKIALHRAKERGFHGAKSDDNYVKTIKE
Method in brief: (§1)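 H. pylori ATCC 43504 grown 24 h at 37 °C in Brucella broth with 10% heat-inactivated horse serum under microaerobic gas (5% O2, 10% CO2, 85% N2). Cells pelleted (5000 g, 4 °C) and washed twice in PBS pH 7.4 to prepare urease. Enzyme pre-incubated with test compound 1.5 h at room temperature. Ammonia measured by the indophenol method. Run in triplicate.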

[2] = molecular target: T1, Urease subunit alpha/Urease subunit beta; assay: Inhibition of urease in Helicobacter pylori ATCC 43504 intact cell assessed as ammonia production preincubated for 1.5 hrs by indophenol-based method
Method in brief: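 H. pylori grown 24 h at 37 °C in Brucella broth with 10% heat-inactivated horse serum, microaerobic (5% O₂, 10% CO₂, 85% N₂); cells pelleted (5000 g, 4 °C), PBS-washed (pH 7.4), suspended at 4.0 × 10⁷ CFU/mL. Suspension with test compound preincubated 1.5 h at room temperature; ammonia measured by Weatherburn indophenol method.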

[3] = molecular target: T2, Urease subunit alpha/Urease subunit beta (Helicobacter pylori (strain ATCC 700392 / 26695) (Campylobacterpylori)) (UniProt P69996+P14916); assay: Ratio of IC50 for urease in Helicobacter pylori ATCC 43504 intact cell to IC50 for urease extracted from Helicobacter pylori ATCC 43504
T2 sequence (P14916 whole entry, looked up): as the sequence (P14916 whole entry, further chain) above
T2 sequence (P69996 whole entry, looked up): as the sequence (P69996 whole entry) above

[4] = molecular target: T2, Urease subunit alpha/Urease subunit beta (Helicobacter pylori (strain ATCC 700392 / 26695) (Campylobacterpylori)); assay: Potency index, ratio of AHA IC50 to compound IC50 for Helicobacter pylori ATCC 43504 urease
[5] = molecular target: T1, Urease subunit alpha/Urease subunit beta; assay: Mixed-type competitive inhibition of Helicobacter pylori ATCC 43504 urease using urea as substrate by Lineweaver-burk plot analysis
[6] = molecular target: T1, Urease subunit alpha/Urease subunit beta; assay: Inhibition of Helicobacter pylori urease; method in brief: as §1

| Compound | IC50 [1] [µM] | IC50 [2] [µM] | Ratio IC50 [3] | also measured |
| --- | --- | --- | --- | --- |
| CN(C)c1ccc(C(=O)NO)cc1 | 77.9 | – | – | – |
| O=C(CC(O)c1ccccc1)NO (racemic) | 15.6 | – | – | – |
| COc1ccccc1C(O)CC(=O)NO (racemic) | 38.5 | – | – | – |
| O=C(CC(O)c1ccccc1Cl)NO (racemic) | 1.19 | 9.21 | 3 | – |
| O=C(CC(O)c1ccccc1F)NO (racemic) | 5.6 | – | – | – |
| O=C(CC(O)c1cccc(O)c1)NO (racemic) | 131 | – | – | – |
| COc1cccc(C(O)CC(=O)NO)c1 (racemic) | 23.2 | – | – | – |
| O=C(CC(O)c1cccc(Cl)c1)NO (racemic) | 0.083 | 0.36 | – | Ratio IC50 [4]: 330; Ki [5]: 0.014 µM |
| O=C(CC(O)c1cccc(F)c1)NO (racemic) | 3.99 | 13.3 | 3 | – |
| O=C(CC(O)c1cccc(C(F)(F)F)c1)NO (racemic) | 1.22 | 6.81 | 3 | – |
| COc1ccc(C(O)CC(=O)NO)cc1 (racemic) | 75.1 | – | – | – |
| O=C(CC(O)c1ccc(OCc2ccccc2)cc1)NO (racemic) | 61.5 | – | – | – |
| O=C(CC(O)c1ccc(Cl)cc1)NO (racemic) | 3.39 | – | – | – |
| O=C(CC(O)c1ccc(F)cc1)NO (racemic) | 8.01 | – | – | – |
| O=C(CC(O)c1ccc(C(F)(F)F)cc1)NO (racemic) | 7.89 | – | – | – |
| CN(C)c1ccc(C(O)CC(=O)NO)cc1 (racemic) | 7.13 | – | – | – |
| O=C(CC(O)c1cccc(Cl)c1Cl)NO (racemic) | 0.23 | 0.91 | 4 | Ki [5]: 0.045 µM |
| O=C(CC(O)c1ccc(Cl)c(Cl)c1)NO (racemic) | 0.37 | 1.42 | 3 | – |
| O=C(CC(O)c1cc(Cl)ccc1O)NO (racemic) | 1.28 | 11.3 | 8.8 | – |
| COc1ccc(F)cc1C(O)CC(=O)NO (racemic) | 11 | – | – | – |
| O=C(CC(O)c1cc(Cl)cc(Cl)c1O)NO (racemic) | 1.04 | 8.9 | 3 | – |
| CC(=O)NO [ACETOHYDROXAMIC ACID] | 27.6 | 110 | – | – |
| O=c1c(O)c(-c2ccc(O)c(O)c2)oc2cc(O)cc(O)c12 [QUERCETIN] | – | – | – | IC50 [6]: 11.2 µM |
